Data from ChEMBL document CHEMBL4334464, “From Phenylthiazoles to Phenylpyrazoles: Broadening the Antibacterial Spectrum toward Carbapenem-Resistant Bacteria” (J Med Chem, 2019).
Values after ≈ are worked out from the molar mass of the structure shown. Active and inactive are the calls of the source. The calls are words filed in the database; no cut-off is given here.

Tests used:
Staphylococcus aureus [1] = assay: Antibacterial activity against methicillin-resistant Staphylococcus aureus NRS384-USA300 clinical isolates after 18 to 20 hrs in aerobic condition by CLSI protocol based broth microdilution assay; assay type: functional
Escherichia coli [2] = assay: Antimicrobial activity against Escherichia coli JW55031 harboring deltatolC mutant after 18 to 20 hrs in aerobic condition by CLSI protocol based broth microdilution assay; assay type: functional
Escherichia coli [3] = assay: Antibacterial activity against carbapenem-resistant Escherichia coli BAA-2452 clinical isolates after 18 to 20 hrs in aerobic condition by CLSI-based broth microdilution assay; assay type: functional
Escherichia coli [4] = assay: Antibacterial activity against carbapenem-resistant Escherichia coli BAA-2469 clinical isolates after 18 to 20 hrs in aerobic condition by CLSI-based broth microdilution assay; assay type: functional
Klebsiella pneumoniae [5] = assay: Antibacterial activity against carbapenem-resistant Klebsiella pneumoniae ATCC BAA-1705 clinical isolates after 18 to 20 hrs in aerobic condition by CLSI-based broth microdilution assay; assay type: functional
Klebsiella pneumoniae [6] = assay: Antibacterial activity against carbapenem-resistant Klebsiella pneumoniae ATCC BAA-2146 clinical isolates after 18 to 20 hrs in aerobic condition by CLSI-based broth microdilution assay; assay type: functional
Acinetobacter baumannii [7] = assay: Antibacterial activity against carbapenem-resistant Acinetobacter baumannii ATCC BAA 1605 clinical isolates after 18 to 20 hrs in aerobic condition by CLSI-based broth microdilution assay; assay type: functional
Pseudomonas aeruginosa [8] = assay: Antibacterial activity against carbapenem-resistant Pseudomonas aeruginosa ATCC 1744 clinical isolates after 18 to 20 hrs in aerobic condition by CLSI-based broth microdilution assay; assay type: functional
Salmonella enteritidis = assay: Antibacterial activity against Salmonella enteritidis ATCC 14028 infected in mouse J774 cells assessed as reduction in intracellular bacterial cells at 2 times MIC incubated for 24 hrs followed by re-plating on TSA plate and measured after 18 to 22 hrs relative to control; assay type: functional; conditions: Salmonella enterica subsp. enterica serovar Enteritidis
In short: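 J774 murine macrophages infected with Salmonella enteritidis ATCC 14028, then treated at 2×MIC for 24 h, in triplicate. Read-out is the percent reduction in intracellular colony forming units versus the untreated control.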

Staphylococcus aureus [9] = assay: Antibacterial activity against vancomycin-resistant Staphylococcus aureus isolate 10 after 18 to 20 hrs in aerobic condition by CLSI-based broth microdilution assay; assay type: functional
Staphylococcus aureus [10] = assay: Antibacterial activity against vancomycin-resistant Staphylococcus aureus isolate 12 after 18 to 20 hrs in aerobic condition by CLSI-based broth microdilution assay; assay type: functional
Staphylococcus aureus [11] = assay: Bactericidal activity against methicillin-resistant Staphylococcus aureus NRS123-USA400 clinical isolates at 5 times MIC incubated over 24 hrs followed by replating on tryptic soy agar plate and further incubated for 18 to 20 hrs by time kill assay; assay type: functional, organism-based
Enterococcus faecalis = assay: Antibacterial activity against vancomycin-resistant Enterococcus faecalis ATCC 51299 clinical isolates after 18 to 20 hrs in aerobic condition by CLSI-based broth microdilution assay; assay type: functional
Enterococcus faecium = assay: Antibacterial activity against vancomycin-resistant Enterococcus faecium ATCC 700221 clinical isolates after 18 to 20 hrs in aerobic condition by CLSI-based broth microdilution assay; assay type: functional
Listeria monocytogenes = assay: Antibacterial activity against Listeria monocytogenes ATCC 19111 after 18 to 20 hrs in aerobic condition by CLSI-based broth microdilution assay; assay type: functional
Streptococcus pneumoniae [12] = assay: Antibacterial activity against cephalosporin-resistant Streptococcus pneumoniae ATCC 51916 clinical isolates after 18 to 20 hrs by CLSI-based broth microdilution assay; assay type: functional
Streptococcus pneumoniae [13] = assay: Antibacterial activity against methicillin-resistant Streptococcus pneumoniae ATCC 700677 clinical isolates after 18 to 20 hrs by CLSI-based broth microdilution assay; assay type: functional
Clostridioides difficile = assay: Antibacterial activity against Clostridium difficile ATCC BAA 1870 incubated for 48 hrs in anaerobic condition by CLSI-based broth microdilution assay; assay type: functional; conditions: ATCC BAA 1870, 48 h
Staphylococcus aureus [14] = assay: Antibiofilm activity against methicillin-resistant Staphylococcus aureus NRS384-USA300 clinical isolates assessed as inhibition of biofilm formation at 0.5 times MIC incubated for 24 hrs by crystal violet staining based spectrophotometric method relative to control; assay type: functional
Staphylococcus aureus [15] = assay: Antibacterial activity against methicillin-resistant Staphylococcus aureus NRS123-USA400 infected in mouse J774 cells assessed as reduction in intracellular bacterial cells at 2 times MIC incubated for 24 hrs followed by re-plating on TSA plate and measured after 18 to 22 hrs relative to control; assay type: functional
In short: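 J774 murine macrophages were infected with MRSA USA400 and then treated at 2×MIC for 24 h, in triplicate. The read-out was percent reduction in intracellular colony-forming units versus untreated infected cells.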

Staphylococcus aureus [16] = assay: Antibacterial activity against Methicillin-sensitive Staphylococcus aureus ATCC 6538 clinical isolates after 18 to 20 hrs in aerobic condition by CLSI protocol based broth microdilution assay; assay type: functional
Staphylococcus aureus [17] = assay: Antibacterial activity against Methicillin-sensitive Staphylococcus aureus NRS107 clinical isolates after 18 to 20 hrs in aerobic condition by CLSI protocol based broth microdilution assay; assay type: functional
Staphylococcus aureus [18] = assay: Antibacterial activity against linezolid-resistant/Methicillin-resistant Staphylococcus aureus NRS119 clinical isolates after 18 to 20 hrs in aerobic condition by CLSI protocol based broth microdilution assay; assay type: functional
Staphylococcus aureus [19] = assay: Antibacterial activity against Methicillin-resistant Staphylococcus aureus NRS123-USA400 clinical isolates after 18 to 20 hrs in aerobic condition by CLSI protocol based broth microdilution assay; assay type: functional
[20] = test system: Staphylococcus epidermidis; assay: Antibacterial activity against Staphylococcus epidermidis NRS101 after 18 to 20 hrs in aerobic condition by CLSI-based broth microdilution assay; assay type: functional
[21] = Apparent permeability across basolateral to apical side in human Caco2 cells after 2 hrs by LC/MS/MS analysis; assay type: ADME, cell-based; conditions: Caco-2
[22] = Efflux ratio of apparent permeability across basolateral to apical side over apical to basolateral side in human Caco2 cells after 2 hrs by LC/MS/MS analysis; assay type: ADME, cell-based; conditions: Caco-2
Acinetobacter baumannii [23] = assay: Antibacterial activity against Acinetobacter baumannii ATCC 19606 clinical isolates after 18 to 20 hrs in aerobic condition by CLSI-based broth microdilution assay; assay type: functional; conditions: ATCC 19606 = CIP 70.34 = JCM 6841
Escherichia coli [24] = assay: Antibacterial activity against Escherichia coli BW25113 clinical isolates after 18 to 20 hrs in aerobic condition by CLSI-based broth microdilution assay; assay type: functional
Klebsiella pneumoniae [25] = assay: Antibacterial activity against Klebsiella pneumoniae BAA-1706 clinical isolates after 18 to 20 hrs in aerobic condition by CLSI-based broth microdilution assay; assay type: functional
Pseudomonas aeruginosa [26] = assay: Antibacterial activity against Pseudomonas aeruginosa ATCC 15442 clinical isolates after 18 to 20 hrs in aerobic condition by CLSI-based broth microdilution assay; assay type: functional

Molecule C/C(=N\NC1=NCCN1)c1cnn(-c2ccc(C#CC3CC3)cc2)c1C has an MIC (Staphylococcus aureus [1]) of 16 µg/mL (≈ 46.2 µM) and an MIC (Escherichia coli [2]) of 32 µg/mL (≈ 92.4 µM).

Work on CCCCC#Cc1ccc(-n2ncc(/C(C)=N/NC(=N)N)c2C)cc1 yielded an MIC (Staphylococcus aureus [1]) of 2 µg/mL (≈ 5.94 µM) and an MIC (Escherichia coli [2]) of 4 µg/mL (≈ 11.9 µM).

C/C(=N\NC1=NCCN1)c1cnn(-c2ccc(C#CC3(O)CCCCC3)cc2)c1C gave an MIC (Staphylococcus aureus [1]) of 64 µg/mL (≈ 158 µM) and an MIC (Escherichia coli [2]) of 32 µg/mL (≈ 79.1 µM).

For C/C(=N\NC1=NCCN1)c1cnn(-c2ccc(C#Cc3ccccc3)cc2)c1C, the MIC (Staphylococcus aureus [1]) was 4 µg/mL (≈ 10.5 µM) and the MIC (Escherichia coli [2]) was 4 µg/mL (≈ 10.5 µM).

For CCCCCCC#Cc1ccc(-n2ncc(/C(C)=N/NC3=NCCN3)c2C)cc1, the MIC (Staphylococcus aureus [1]) was 4 µg/mL (≈ 10.2 µM) and the MIC (Escherichia coli [2]) was 8 µg/mL (≈ 20.5 µM).

Work on CCN(CC)CC#Cc1ccc(-n2ncc(/C(C)=N/NC(=N)N)c2C)cc1 yielded an MIC (Staphylococcus aureus [1]) of 128 µg/mL (≈ 350 µM) and an MIC (Escherichia coli [2]) of 128 µg/mL (≈ 350 µM).

For CN(C)c1cc(NC(=O)CNC(C)(C)C)c(O)c2c1C[C@H]1C[C@H]3[C@H](N(C)C)C(O)=C(C(N)=O)C(=O)[C@@]3(O)C(O)=C1C2=O [TIGECYCLINE], the MIC (Escherichia coli [3]) was 0.25 µg/mL (≈ 0.427 µM), the MIC (Escherichia coli [4]) was 0.5 µg/mL (≈ 0.854 µM) and the MIC (Klebsiella pneumoniae [5]) was 1 µg/mL (≈ 1.71 µM). For the same molecule, the MIC (Klebsiella pneumoniae [6]) was 4 µg/mL (≈ 6.83 µM), the MIC (Acinetobacter baumannii [7]) was 1 µg/mL (≈ 1.71 µM) and the MIC (Pseudomonas aeruginosa [8]) was 8 µg/mL (≈ 13.7 µM).

Molecule CCCC#Cc1ccc(-n2ncc(/C(C)=N/NC3=NCCN3)c2C)cc1 has an MIC (Staphylococcus aureus [1]) of 8 µg/mL (≈ 23 µM) and an MIC (Escherichia coli [2]) of 16 µg/mL (≈ 45.9 µM).

In the case of NC[C@H]1O[C@H](O[C@H]2[C@H](O)[C@@H](O[C@H]3O[C@H](CO)[C@@H](O)[C@H](N)[C@H]3O)[C@H](N)C[C@@H]2N)[C@H](O)[C@@H](O)[C@@H]1O, the Activity (Salmonella enteritidis) is reported as “inactive”.

For CN[C@H](CC(C)C)C(=O)N[C@H]1C(=O)N[C@@H](CC(N)=O)C(=O)N[C@H]2C(=O)N[C@H]3C(=O)N[C@H](C(=O)N[C@H](C(=O)O)c4cc(O)cc(O)c4-c4cc3ccc4O)[C@H](O)c3ccc(c(Cl)c3)Oc3cc2cc(c3O[C@@H]2O[C@H](CO)[C@@H](O)[C@H](O)[C@H]2O[C@H]2C[C@](C)(N)[C@H](O)[C@H](C)O2)Oc2ccc(cc2Cl)[C@H]1O [VANCOMYCIN], the MIC (Staphylococcus aureus [9]) was greater than 64 µg/mL, the MIC (Staphylococcus aureus [10]) was 64 µg/mL (≈ 44.2 µM) and the Activity (Staphylococcus aureus [11]) was “Active”. The MIC (Enterococcus faecalis) was 32 µg/mL (≈ 22.1 µM), the MIC (Enterococcus faecium) was greater than 64 µg/mL and the MIC (Listeria monocytogenes) was 2 µg/mL (≈ 1.38 µM). The MIC (Streptococcus pneumoniae [12]) was 2 µg/mL (≈ 1.38 µM), the MIC (Streptococcus pneumoniae [13]) was 1 µg/mL (≈ 0.69 µM) and the MIC (Clostridioides difficile) was 1 µg/mL (≈ 0.69 µM). The “inhibition (INH)” value (Staphylococcus aureus [14]) was 18% and the Activity (Staphylococcus aureus [15]) was “inactive”.

In the case of CC(=O)NC[C@H]1CN(c2ccc(N3CCOCC3)c(F)c2)C(=O)O1 [LINEZOLID], the MIC (Staphylococcus aureus [1]) is reported as 1 µg/mL (≈ 2.96 µM), the MIC (Staphylococcus aureus [16]) is reported as 1 µg/mL (≈ 2.96 µM) and the MIC (Staphylococcus aureus [17]) is reported as 1 µg/mL (≈ 2.96 µM). The MIC (Staphylococcus aureus [18]) was 32 µg/mL (≈ 94.9 µM), the MIC (Staphylococcus aureus [19]) was 1 µg/mL (≈ 2.96 µM) and the MIC (Staphylococcus aureus [9]) was 1 µg/mL (≈ 2.96 µM). It also gave an MIC (Staphylococcus aureus [10]) of 1 µg/mL (≈ 2.96 µM), an MIC [20] of no more than 0.5 µg/mL and an MIC (Enterococcus faecium) of 1 µg/mL (≈ 2.96 µM). For the same molecule, the MIC (Listeria monocytogenes) was 1 µg/mL (≈ 2.96 µM).

With CC(=O)C(=CN(C)C)C(C)=O the Papp B→A at 2 h [21] was 1.2 ×10⁻⁶ cm/s and the efflux ratio at 2 h [22] was greater than 2.

With C/C(=N/NC(=N)N)c1sc(-c2ccc(C#Cc3ccccc3)cc2)nc1C the Activity (Escherichia coli [2]) was “inactive”, the Activity (Acinetobacter baumannii [23]) was “inactive” and the Activity (Escherichia coli [24]) was “inactive”. For the same molecule, the Activity (Klebsiella pneumoniae [25]) was “inactive” and the Activity (Pseudomonas aeruginosa [26]) was “inactive”.

For C/C(=N\NC1=NCCN1)c1cnn(-c2ccc(C#CC(C)(C)O)cc2)c1C, the MIC (Staphylococcus aureus [1]) was 32 µg/mL (≈ 87.8 µM) and the MIC (Escherichia coli [2]) was 16 µg/mL (≈ 43.9 µM).
